Assay results as given in ChEMBL document CHEMBL1140012, “Rapid hit to lead evaluation of pyrazolo[3,4-d]pyrimidin-4-one as selective and orally bioavailable mGluR1 antagonists” (Bioorg Med Chem Lett, 2007).
Values after ≈ are worked out from the molar mass of the structure shown.

Target: Metabotropic glutamate receptor 5 (Homo sapiens, UniProt P41594)
Assay: Antagonist activity at human mGluR5 receptor expressed in […] cells assessed as inhibition of glutamate-induced calcium flux by FLIPR assay
Format: functional, cell-based
Conditions: not given
Procedure, shortened: (§1)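 1321N1 cells transfected with human mGluR1 or human mGluR5 and co-expressing rat GLAST were used in a FLIPR calcium influx assay. Calcium flux was induced by 10 μM glutamate. IC50 is the concentration blocking 50% of that flux, given as the mean ± SEM of at least three determinations.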

Sequence of Metabotropic glutamate receptor 5 (P41594 whole entry): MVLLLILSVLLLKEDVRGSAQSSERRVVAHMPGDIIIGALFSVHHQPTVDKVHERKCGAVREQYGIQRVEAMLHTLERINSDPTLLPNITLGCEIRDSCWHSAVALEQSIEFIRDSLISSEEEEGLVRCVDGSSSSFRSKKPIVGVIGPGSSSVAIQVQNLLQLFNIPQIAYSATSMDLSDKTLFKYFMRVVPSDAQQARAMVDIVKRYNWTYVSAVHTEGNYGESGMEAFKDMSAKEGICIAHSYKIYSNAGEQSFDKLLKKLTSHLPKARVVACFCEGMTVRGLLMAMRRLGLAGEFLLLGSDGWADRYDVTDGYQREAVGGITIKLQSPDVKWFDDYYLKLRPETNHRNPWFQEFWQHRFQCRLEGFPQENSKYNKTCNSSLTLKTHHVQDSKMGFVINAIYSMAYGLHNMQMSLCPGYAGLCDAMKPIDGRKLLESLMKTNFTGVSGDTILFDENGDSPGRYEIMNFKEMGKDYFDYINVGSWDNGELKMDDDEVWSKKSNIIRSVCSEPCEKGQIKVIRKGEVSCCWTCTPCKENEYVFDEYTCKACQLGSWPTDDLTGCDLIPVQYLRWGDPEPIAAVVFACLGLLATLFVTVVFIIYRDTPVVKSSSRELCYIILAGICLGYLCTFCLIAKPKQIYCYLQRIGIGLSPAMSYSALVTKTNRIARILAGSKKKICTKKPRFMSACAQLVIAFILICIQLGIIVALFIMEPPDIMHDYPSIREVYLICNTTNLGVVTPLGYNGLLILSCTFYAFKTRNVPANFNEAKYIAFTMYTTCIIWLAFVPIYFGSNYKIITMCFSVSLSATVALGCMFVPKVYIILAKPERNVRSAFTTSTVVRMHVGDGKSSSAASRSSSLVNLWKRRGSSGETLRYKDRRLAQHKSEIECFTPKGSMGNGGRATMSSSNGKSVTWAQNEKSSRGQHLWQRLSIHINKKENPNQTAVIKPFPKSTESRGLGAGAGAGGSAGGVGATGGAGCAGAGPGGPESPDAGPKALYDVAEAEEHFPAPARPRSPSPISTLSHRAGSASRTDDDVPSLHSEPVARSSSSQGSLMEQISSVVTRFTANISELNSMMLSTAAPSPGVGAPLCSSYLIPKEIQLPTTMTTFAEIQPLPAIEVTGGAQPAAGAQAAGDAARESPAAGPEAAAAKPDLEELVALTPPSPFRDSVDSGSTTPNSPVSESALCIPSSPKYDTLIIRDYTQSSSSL

Row | IC50 | Structure (SMILES)
1 | > 100000 nM | Cc1nc2c(cnn2-c2ccccc2)c(=O)n1-c1ccc(Cl)c(F)c1
2 | > 100000 nM | Cc1nc2c(cnn2-c2cncnc2)c(=O)n1-c1ccc(Cl)cc1
3 | > 100000 nM | Cc1nc2c(cnn2-c2cccnc2)c(=O)n1-c1ccc(Cl)cc1
4 | > 100000 nM | Cc1nc2c(cnn2-c2ccccn2)c(=O)n1-c1ccc(Cl)cc1
5 | > 100000 nM | Cc1nc2c(cnn2C2CCCCCC2)c(=O)n1-c1ccc(Cl)cc1
6 | 3600 nM | Cc1nc2c(cnn2-c2ccccc2)c(=O)n1N1CCCCCC1
7 | > 100000 nM | Cc1cccc(-n2ncc3c(=O)n(-c4ccc(Cl)cc4)c(C)nc32)c1
8 | 9500 nM | Cc1ccccc1-n1ncc2c(=O)n(-c3ccc(Cl)cc3)c(C)nc21
9 | > 100000 nM | Cc1nc2c(cnn2-c2ccc(Cl)cc2)c(=O)n1-c1ccc(Cl)cc1

Target: Metabotropic glutamate receptor 1 (Homo sapiens, UniProt Q13255)
Assay: Antagonist activity at human mGluR1 receptor expressed in […] cells assessed as inhibition of glutamate-induced calcium flux by FLIPR assay
Format: functional, cell-based
Conditions: not given
Procedure, shortened: as §1

Sequence of Metabotropic glutamate receptor 1 (Q13255 whole entry): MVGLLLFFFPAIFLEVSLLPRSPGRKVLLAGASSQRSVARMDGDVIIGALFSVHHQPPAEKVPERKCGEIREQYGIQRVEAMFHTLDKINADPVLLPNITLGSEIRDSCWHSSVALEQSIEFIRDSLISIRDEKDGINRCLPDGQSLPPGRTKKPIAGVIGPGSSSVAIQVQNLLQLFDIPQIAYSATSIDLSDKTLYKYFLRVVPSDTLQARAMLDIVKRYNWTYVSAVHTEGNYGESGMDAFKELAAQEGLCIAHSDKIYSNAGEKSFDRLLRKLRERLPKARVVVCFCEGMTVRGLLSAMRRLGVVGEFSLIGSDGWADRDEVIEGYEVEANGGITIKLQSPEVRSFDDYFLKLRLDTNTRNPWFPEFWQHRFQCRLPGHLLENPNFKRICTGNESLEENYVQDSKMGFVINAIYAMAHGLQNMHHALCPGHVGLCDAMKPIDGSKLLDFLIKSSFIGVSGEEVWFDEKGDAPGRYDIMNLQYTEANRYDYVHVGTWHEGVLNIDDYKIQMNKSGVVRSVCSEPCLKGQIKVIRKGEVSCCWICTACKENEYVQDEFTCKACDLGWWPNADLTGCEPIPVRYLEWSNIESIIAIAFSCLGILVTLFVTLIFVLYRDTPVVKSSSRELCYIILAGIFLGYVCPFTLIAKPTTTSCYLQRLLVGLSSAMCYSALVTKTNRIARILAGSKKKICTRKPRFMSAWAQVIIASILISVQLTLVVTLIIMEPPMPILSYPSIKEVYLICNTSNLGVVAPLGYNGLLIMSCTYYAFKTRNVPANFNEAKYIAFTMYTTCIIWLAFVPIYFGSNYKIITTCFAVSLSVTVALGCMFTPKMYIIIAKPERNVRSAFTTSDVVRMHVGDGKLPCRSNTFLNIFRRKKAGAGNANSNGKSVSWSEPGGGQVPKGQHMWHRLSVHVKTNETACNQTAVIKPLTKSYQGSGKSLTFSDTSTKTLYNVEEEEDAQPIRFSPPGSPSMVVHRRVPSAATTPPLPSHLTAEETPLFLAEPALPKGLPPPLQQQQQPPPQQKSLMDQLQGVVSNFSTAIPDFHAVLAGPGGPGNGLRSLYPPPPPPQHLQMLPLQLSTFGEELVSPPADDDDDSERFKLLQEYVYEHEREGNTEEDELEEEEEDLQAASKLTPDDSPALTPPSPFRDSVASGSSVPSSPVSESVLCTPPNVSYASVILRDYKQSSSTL

Row | IC50 | Structure (SMILES)
10 | 760 nM | Cc1nc2c(cnn2-c2ccccc2)c(=O)n1C1CCCCCC1
11 | > 100000 nM | Cc1nc2c(cnn2-c2ccccc2)c(=O)n1-c1cccc(Cl)c1
12 | 800 nM | Cc1nc2c(cnn2-c2ccccc2)c(=O)n1-c1ccc(Cl)c(F)c1
13 | 9800 nM | Cc1nc2c(cnn2-c2cncnc2)c(=O)n1-c1ccc(Cl)cc1
14 | 230 nM | Cc1nc2c(cnn2-c2cccnc2)c(=O)n1-c1ccc(Cl)cc1
15 | > 100000 nM | Cc1nc2c(cnn2-c2ccccn2)c(=O)n1-c1ccc(Cl)cc1
16 | 520 nM | Cc1nc2c(cnn2C2CCCCCC2)c(=O)n1-c1ccc(Cl)cc1
17 | 240 nM | Cc1nc2c(cnn2-c2ccccc2)c(=O)n1N1CCCCCC1
18 | 180 nM | Cc1cccc(-n2ncc3c(=O)n(-c4ccc(Cl)cc4)c(C)nc32)c1
19 | 350 nM | Cc1ccccc1-n1ncc2c(=O)n(-c3ccc(Cl)cc3)c(C)nc21
20 | 1100 nM | Cc1nc2c(cnn2-c2ccc(Cl)cc2)c(=O)n1-c1ccc(Cl)cc1

Tested on: not listed separately
Assay: Metabolic stability assessed as intrinsic clearance in rat liver microsomes
Format: ADME, Microsome
Conditions: not given
Procedure, shortened: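 Intrinsic clearance was measured in rat liver microsomes and reported as scaled intrinsic clearance.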

Row | CLint scaled | Structure (SMILES)
21 | 183 mL/min/kg | Cc1nc2c(cnn2-c2ccccc2)c(=O)n1-c1ccc(Cl)c(F)c1
22 | 66.7 mL/min/kg | Cc1nc2c(cnn2-c2cccnc2)c(=O)n1-c1ccc(Cl)cc1
23 | 400 mL/min/kg | Cc1cccc(-n2ncc3c(=O)n(-c4ccc(Cl)cc4)c(C)nc32)c1

Tested on: not listed separately
Assay: Aqueous solubility of the compound
Format: physicochemical
Conditions: buffer

Row | solubility | Structure (SMILES)
24 | 18 µM (≈ 6.39 µg/mL) | Cc1nc2c(cnn2-c2ccccc2)c(=O)n1-c1ccc(Cl)c(F)c1
25 | 73 µM (≈ 24.7 µg/mL) | Cc1nc2c(cnn2-c2cccnc2)c(=O)n1-c1ccc(Cl)cc1
26 | 30 µM (≈ 10.5 µg/mL) | Cc1cccc(-n2ncc3c(=O)n(-c4ccc(Cl)cc4)c(C)nc32)c1

Tested on: not listed separately
Assay: Permeability of the compound
Format: ADME
Conditions: not told; read-out: permeability
Procedure, shortened: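 Passive membrane permeability was measured and reported in ×10^-6 cm/s.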

Row | Papp | Structure (SMILES)
27 | 21.4 ×10⁻⁶ cm/s | Cc1nc2c(cnn2-c2cccnc2)c(=O)n1-c1ccc(Cl)cc1
28 | 13.4 ×10⁻⁶ cm/s | Cc1cccc(-n2ncc3c(=O)n(-c4ccc(Cl)cc4)c(C)nc32)c1
